{"source": "paper PMC3530929", "about": "(Journal of medicinal chemistry, 2012)", "key": {"[1]": {"biological_target": "T1, chymotrypsin-like (CT-L) activity of the 20S proteasome (Oryctolagus cuniculus, UniProt G1T4Q9)", "T1 sequence (G1T4Q9 60-263)": "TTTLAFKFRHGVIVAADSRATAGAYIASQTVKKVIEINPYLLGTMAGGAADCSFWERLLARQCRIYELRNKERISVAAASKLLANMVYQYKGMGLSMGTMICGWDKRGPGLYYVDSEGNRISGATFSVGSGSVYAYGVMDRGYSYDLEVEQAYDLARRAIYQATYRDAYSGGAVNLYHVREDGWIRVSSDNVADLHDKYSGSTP", "experiment": "In vitro CT-L proteasome inhibition, fluorogenic assay", "format": "biochemical, rabbit", "settings": "for IC50: CT-L inhibitory activity IC50, in vitro"}, "[2]": {"experiment": "Stability at room temperature", "format": "physicochemical", "settings": "for stability at room temperature: 1H NMR in deuterated DMSO up to 3 weeks, HPLC and LCMS in tris buffer"}, "[3]": {"tested_on": "rabbit 20S proteasome CT-L activity", "experiment": "Dialysis using purified rabbit 20S proteasome", "format": "biochemical", "settings": "for mode of CT-L proteasome inhibition (reversible or irreversible): concluded from dialysis; for recovery of CT-L activity during dialysis: dialysis up to 18 h at 4 °C", "outline": "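Test compound at 10 μM, or 0.1% DMSO vehicle, was added to rabbit 20S proteasome (1.5 nM final) in 50 mM Tris-HCl pH 7.6 and held 30 min at room temperature. The mixture was dialysed (3,500 MWCO) against assay buffer at 4 °C and sampled at 0, 0.5, 1, 4, 8 and 18 h. CT-L activity was assayed per the earlier method and normalised to the DMSO control.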"}, "[4]": {"experiment": "Stability in biological media by HPLC", "format": "physicochemical", "settings": "DMEM and RPMI-1640 without serum, 10 μM, 1% DMSO, 37 °C, 1, 3, 5, 7 days", "outline": "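A 1 mM DMSO stock from fresh powder was diluted into serum-free DMEM or RPMI (10 μM final, 1% DMSO), with 5 replicates per medium, and kept at 37 °C. Vials were removed on days 1, 3, 5 and 7, chilled to 0 °C on ice and analysed at once by HPLC. Conditions: C18, 5 μm, 4.6×150 mm, isocratic 35% or 50% CH3CN/water with 0.1% TFA depending on compound, 1 ml/min, 30 min. Peak area was plotted against day.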"}, "[5]": {"tested_on": "ubiquitinated cellular proteins in MDA-MB-468 cells", "experiment": "Ubiquitination by Western blot analysis", "format": "cell-based, human", "settings": "MDA-MB-468, 11 hours, various concentrations"}, "[6]": {"biological_target": "T2, trypsin-like (T-L) activity of the proteasome (Oryctolagus cuniculus, UniProt G1SWK8)", "T2 sequence (G1SWK8 1-271)": "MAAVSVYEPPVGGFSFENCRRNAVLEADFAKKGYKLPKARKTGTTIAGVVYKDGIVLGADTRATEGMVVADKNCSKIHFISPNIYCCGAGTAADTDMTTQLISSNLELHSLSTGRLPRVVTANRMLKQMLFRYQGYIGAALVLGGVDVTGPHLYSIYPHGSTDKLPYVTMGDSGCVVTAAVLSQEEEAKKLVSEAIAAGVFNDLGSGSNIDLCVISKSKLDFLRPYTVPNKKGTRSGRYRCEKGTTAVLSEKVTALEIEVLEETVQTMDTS", "experiment": "In vitro T-L proteasome inhibition, fluorogenic assay", "format": "biochemical, rabbit", "settings": "read-out: T-L inhibition at 10 μM (cells printed ND)"}}, "note": "“Also recorded” adds a separate entry of the source.", "data": [{"smiles": "O=S(=O)(Nc1cc(Sc2nnn[nH]2)c(O)c2ccccc12)c1cccs1", "note": "[Compound 15d, N-(3-(1H-tetrazol-5-ylthio)-4-hydroxynaphthalen-1-yl)thiophene-2-sulfonamide]", "values": [{"measurement": "selectivity CT-L versus T-L (in words)", "setting": "[1]; in vitro", "result": "more selective for T-L over CT-L"}]}, {"smiles": "O=S(=O)(Nc1cc(Sc2nnc[nH]2)c(O)c2ccccc12)c1ccc(-c2ccccc2)cc1", "note": "[Compound 25]", "values": [{"measurement": "stability at room temperature", "setting": "[2]", "result": "stable at room temperature for up to two weeks"}]}, {"smiles": "O=S(=O)(Nc1cc(Sc2nnn[nH]2)c(O)c2ccccc12)c1ccc(-c2ccccc2)s1", "note": "[Compound 15f, N-(3-(1H-tetrazol-5-ylthio)-4-hydroxynaphthalen-1-yl)-5-phenylthiophene-2-sulfonamide]", "values": [{"measurement": "IC50", "setting": "[1]", "result": "~0.2", "unit": "µM"}, {"measurement": "fold improved CT-L inhibitory activity", "setting": "[1]; compared with compound 1", "result": "up to 20 fold"}, {"measurement": "stability at room temperature", "setting": "[2]", "result": "stable at room temperature for up to two weeks"}]}, {"smiles": "O=S(=O)(Nc1cc(Sc2nnn[nH]2)c(O)c2ccccc12)c1ccc(-c2ccc(C(F)(F)F)cc2)cc1", "note": "[Compound 39, N-(3-(1H-tetrazol-5-ylthio)-4-hydroxynaphthalen-1-yl)-4′-(trifluoromethyl)biphenyl-4-sulfonamide]", "values": [{"measurement": "mode of CT-L proteasome inhibition (reversible or irreversible)", "setting": "[3]", "result": "irreversibly; also recorded: irreversible"}, {"measurement": "recovery of CT-L activity during dialysis", "setting": "[3]", "result": "did not show any recovery"}, {"measurement": "stability in biological media (HPLC peak area)", "setting": "[4]", "result": "stable up to 7 days at 37 °C"}, {"measurement": "ubiquitination / accumulation of ubiquitinated cellular proteins", "setting": "[5]", "result": "concentration-dependent increase in ubiquitination; also recorded: induced the accumulation of ubiquitinated cellular proteins"}]}, {"smiles": "O=S(=O)(Nc1cc(Sc2ncn[nH]2)c(O)c2ccccc12)c1ccc(Oc2ccccc2)cc1", "note": "[Compound 29, N-(3-(1H-1,2,4-triazol-3-ylthio)-4-hydroxynaphthalen-1-yl)-4-phenoxybenzenesulfonamide]", "values": [{"measurement": "fold improved CT-L inhibitory activity", "setting": "[1]; compared with compound 1", "result": "up to 20 fold"}, {"measurement": "selectivity for CT-L over T-L activity", "setting": "[1]; in vitro", "result": 28, "unit": "fold"}]}, {"smiles": "O=S(=O)(Nc1cc(Sc2nnn[nH]2)c(O)c2ccccc12)c1ccc(-c2ccc(F)cc2)cc1", "note": "[Compound 15j, N-(3-(1H-tetrazol-5-ylthio)-4-hydroxynaphthalen-1-yl)-4′-fluorobiphenyl-4-sulfonamide]", "values": [{"measurement": "IC50", "setting": "[1]", "result": "~0.2", "unit": "µM"}, {"measurement": "fold improved CT-L inhibitory activity", "setting": "[1]; compared with compound 1", "result": "up to 20 fold"}]}, {"smiles": "O=C(O)CCSc1cc(NS(=O)(=O)c2cccs2)c2ccccc2c1O", "note": "[Compound 11d, 3-(1-Hydroxy-4-(thiophene-2-sulfonamido)naphthalen-2-ylthio)propanoic acid]", "values": [{"measurement": "fold decreased potency (CT-L)", "setting": "[1]; extended side chain, compared with compound 1", "result": 2, "unit": "fold"}]}, {"smiles": "O=C(O)CSc1cc(NS(=O)(=O)c2cccs2)c2ccccc2c1O", "note": "[Compound 1, 2-(1-Hydroxy-4-(thiophene-2-sulfonamido)naphthalen-2-ylthio)acetic acid]", "values": [{"measurement": "stability at room temperature", "setting": "[2]", "result": "stable at room temperature for up to two weeks"}, {"measurement": "impurities (oxidized material) after 2 weeks", "setting": "[2]; room temperature, after 2 weeks", "result": "3–5%"}, {"measurement": "mode of CT-L proteasome inhibition (reversible or irreversible)", "setting": "[3]", "result": "irreversibly; also recorded: irreversible"}, {"measurement": "recovery of CT-L activity during dialysis", "setting": "[3]", "result": "did not show any recovery"}, {"measurement": "stability in biological media (HPLC peak area)", "setting": "[4]", "result": "stable up to 7 days at 37 °C"}, {"measurement": "inhibition at 10 µM", "setting": "[6]", "result": "< 70", "unit": "%"}]}, {"smiles": "O=S(=O)(Nc1cc(Sc2ncn[nH]2)c(O)c2ccccc12)c1ccc(-c2ccc(F)cc2)cc1", "note": "[Compound 27, N-(3-(1H-1,2,4-triazol-3-ylthio)-4-hydroxynaphthalen-1-yl)-4′-fluorobiphenyl-4-sulfonamide]", "values": [{"measurement": "fold improved CT-L inhibitory activity", "setting": "[1]; compared with compound 1", "result": "up to 20 fold"}]}, {"smiles": "O=S(=O)(Nc1cc(Sc2nnn[nH]2)c(O)c2ccccc12)c1ccc(-c2ccccc2)cc1", "note": "[Compound 15e, N-(3-(1H-tetrazol-5-ylthio)-4-hydroxynaphthalen-1-yl)biphenyl-4-sulfonamide]", "values": [{"measurement": "IC50", "setting": "[1]", "result": "~0.2", "unit": "µM"}, {"measurement": "fold improved CT-L inhibitory activity", "setting": "[1]; compared with compound 1", "result": "up to 20 fold"}]}, {"smiles": "O=C(O)CSc1ccc(NS(=O)(=O)c2cccs2)c2ccccc12", "note": "[Compound 23, 2-(4-(Thiophene-2-sulfonamido)naphthalen-1-ylthio)acetic acid]", "values": [{"measurement": "IC50", "setting": "[1]", "result": "> 100", "unit": "µM"}]}, {"smiles": "O=S(=O)(Nc1cc(Sc2nnn[nH]2)c(O)c2ccccc12)c1ccc(Oc2ccccc2)cc1", "note": "[Compound 15k, N-(3-(1H-tetrazol-5-ylthio)-4-hydroxynaphthalen-1-yl)-4-phenoxybenzenesulfonamide]", "values": [{"measurement": "fold improved CT-L inhibitory activity", "setting": "[1]; compared with compound 1", "result": "up to 20 fold"}, {"measurement": "stability in biological media (HPLC peak area)", "setting": "[4]", "result": "stable up to 7 days at 37 °C"}]}, {"smiles": "O=S(=O)(Nc1cc(Sc2nnn[nH]2)c(O)c2ccccc12)c1ccc(C2CCCCC2)cc1", "note": "[Compound 15h, N-(3-(1H-tetrazol-5-ylthio)-4-hydroxynaphthalen-1-yl)-4-cyclohexylbenzenesulfonamide]", "values": [{"measurement": "IC50", "setting": "[1]", "result": "~0.2", "unit": "µM"}, {"measurement": "fold improved CT-L inhibitory activity", "setting": "[1]; compared with compound 1", "result": "up to 20 fold"}]}, {"smiles": "O=S(=O)(Nc1cc(Sc2nnn[nH]2)c(O)c2ccccc12)c1ccc(Cl)cc1", "note": "[Compound 35, N-(3-(1H-tetrazol-5-ylthio)-4-hydroxynaphthalen-1-yl)-4-chlorobenzenesulfonamide]", "values": [{"measurement": "selectivity CT-L versus T-L (in words)", "setting": "[1]; in vitro", "result": "equipotent against CT-L and T-L activities"}]}, {"smiles": "O=S(=O)(Nc1cc(Sc2nnn[nH]2)c(O)c2ccccc12)c1ccc(Cl)c(Cl)c1", "note": "[Compound 36, N-(3-(1H-tetrazol-5-ylthio)-4-hydroxynaphthalen-1-yl)-3,4-dichlorobenzenesulfonamide]", "values": [{"measurement": "selectivity CT-L versus T-L (in words)", "setting": "[1]; in vitro", "result": "equipotent against CT-L and T-L activities"}]}]}
